As a reminder, the pIC50 is the negative decadic logarithm of the IC50, by convention in mol/L.

Consider one compound from ChEMBL document CHEMBL4411278, “Discovery of potent and selective inhibitors of the Escherichia coli M1-aminopeptidase via multicomponent solid-phase synthesis of tetrazole-peptidomimetics” (Eur J Med Chem, 2019).

pIC50: −log10 of the molar value. Activity calls are given as the source filed them. No cut-off for these calls is given here.

Series [1] has as its system Erythrocyte. Put plainly: Haemolytic activity in human erythrocytes assessed as induction of hemolysis after 3 hrs. Type of series: cell-based. The gist of the method: (§1)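 Fresh human red blood cells were washed and resuspended in 145 mM NaCl, 10 mM Tris-HCl pH 7.4, adjusted so full lysis with Na2CO3 gives A540 ≈0.7. Cells were incubated with compounds for 3, 6 or 20 h, with untreated and 1% DMSO controls. Supernatant haemoglobin was measured after centrifugation.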

Series [2] is described as follows: Inhibition of M1 aminopeptidase in porcine kidney cortex microsomes using Leu-pNA as substrate preincubated for 15 mins followed by substrate addition. More on the design: species or system Sus scrofa.
The subject of series [3] is Erythrocyte. Put plainly: Haemolytic activity in human erythrocytes assessed as induction of hemolysis after 20 hrs. In kind it is cell-based. The gist of the method: as §1
A short description of series [4]: Cytotoxicity against mouse P3X63Ag assessed as reduction in cell viability after 20 hrs by MTT assay. The gist of the method: (§2)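 P3X63Ag murine myeloma cells were grown in DMEM-F12 with 10% FCS at 37°C, 5% CO2. For the assay they were plated in serum-free DMEM-F12 and exposed to compounds for 3, 6 or 20 h. After a PBS wash, cells got MTT for 3 h and crystals were dissolved in DMSO. Absorbance was read at 450 nm (620 nm reference), and viability calculated as 100×At/Ac versus untreated cells.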

The test system of series [5] is Erythrocyte. Put plainly: Haemolytic activity in human erythrocytes assessed as induction of hemolysis after 6 hrs. Type of series: cell-based. The gist of the method: as §1
The subject of series [6] is Escherichia coli. Put plainly: Growth inhibition of Escherichia coli BL21 after 3 to 6 hrs by spectrophotometric analysis. Type of series: functional, organism-based. The gist of the method: (§3)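 E. coli BL21 was inoculated at 1% from an overnight culture into LB. Compounds were added at eight concentrations (0.781–100 μM) from DMSO serial dilutions, with DMSO and 200 μg/mL ampicillin controls; four replicates. Plates were held at 37°C and raised to 42°C at 6 h. A595 was read at 0, 3, 6 and 20 h and normalized to the DMSO control (100% growth).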

A short description of series [7]: Selectivity index, ratio of IC50 for M1 aminopeptidase in porcine kidney cortex microsomes to IC50 for recombinant Escherichia coli M1 aminopeptidase.
Series [8] in a line: Haemolytic activity in human erythrocytes assessed as induction of hemolysis at 100 uM after 20 hrs relative to control. Type of series: cell-based, Erythrocyte. The note with it: read-out: Activity. The method in brief:
as §1

Series [9] in a line: Cytotoxicity against mouse P3X63Ag assessed as reduction in cell viability at 50 uM after 20 hrs by MTT assay relative to control. The method in brief:
as §2
(In general: Formazan colour is commonly taken as a measure of viable cells.)

Series [10] deals with Escherichia coli. Briefly: Reversible inhibition of recombinant Escherichia coli M1 aminopeptidase using Leu-pNA as substrate preincubated for 15 mins followed by substrate addition. The method in brief:
(§4)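 Recombinant ePepN (partially purified by ion exchange) or porcine kidney cortex microsomal APN was pre-incubated 15 min at 25°C with inhibitor in DMSO (final ≤2% v/v), then 75 μM Leu-pNA (~1 KMapp) was added. Buffer was 50 mM Tris-HCl pH 8.0. A405 was read every 15 s for 3 min. Doses were double serial dilutions over 0.781–100 μM, and IC50 came from a logistic fit of residual activity (vi/v0); at least triplicate.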

The nature of series [11]: Cytotoxicity against mouse P3X63Ag assessed as reduction in cell viability after 3 hrs by MTT assay. The method in brief:
as §2

Series [12] can be described thus: (§5) Inhibition of recombinant Escherichia coli M1 aminopeptidase using Leu-pNA as substrate preincubated for 15 mins followed by substrate addition. The method in brief:
as §4

Series [13] concerns Escherichia coli. The series is described as §5. The method in brief:
as §4

A short description of series [14]: Cytotoxicity against mouse P3X63Ag assessed as reduction in cell viability after 6 hrs by MTT assay. The method in brief:
as §2

Series [15] in a line: Cytotoxicity against mouse P3X63Ag assessed as reduction in cell viability at 50 uM after 6 hrs by MTT assay relative to control. The method in brief: as §2
Series [16] concerns Escherichia coli. Put plainly: Growth inhibition of Escherichia coli BL21 after 20 hrs by spectrophotometric analysis. In kind it is functional, organism-based. The note with it: BL21, BL21, 20 h. The gist of the method: as §3
Series [17] can be described thus: Cytotoxicity against mouse P3X63Ag assessed as reduction in cell viability at 50 uM after 3 hrs by MTT assay relative to control. The gist of the method: as §2

In the case of `COc1ccc(C(N[C@@H](Cc2ccc(OCc3ccccc3)cc2)C(=O)O)c2nnnn2C2CCCCC2)cc1` (some centres not stated), the HC20 was > 100 µM in series [1], 65 µM in [3] and 70 µM in series [5]. Moreover, the pIC50 was 2.80 in [2]; 4.00 in series [4]; > 4.30 in series [6]; < 4.00 in series [11]; 5.85 in series [12]; 4.00 in series [14]. Also, the pIC50 in series [16] was > 4.00. The Ratio IC50 in [7] amounted to 1130. The hemolysis at 20 h, 100 µM in [8] is 40%. Also, the Activity result in [9] is “<= 50%”; in series [15], “<= 50%”; in [17], “<= 60%”. Moreover, the inhibition result in series [10] is “Active”. The inhibition result in series [13] is “Dose-dependent effect”.
